# ChEMBL document CHEMBL1140992, “High throughput screening of potentially selective MMP-13 exosite inhibitors utilizing a triple-helical FRET substrate” (Bioorg Med Chem, 2009)
# Legend:
# [1] = biological target: Matrix metalloproteinase-9 (Homo sapiens) (UniProt P14780); assay: Inhibition recombinant MMP9 at 100 uM; design: scale not given: the % may be the effect or the level left
# In short: (§1)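 Pro-enzyme (MMP-8 expressed in CHO-K1 cells; MMP-9 recombinant) was activated with 1 mM APMA for 1 h at 37 °C. Active enzyme concentration was determined by titration with recombinant N-TIMP-1, using Knight fSSP or NFF-3 substrate.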
# [2] = biological target: Neutrophil collagenase (Homo sapiens) (UniProt P22894); assay: Inhibition recombinant MMP8 expressed in CHO-K1 cells at 100 uM; format: cell-based; design: scale not given: the % may be the effect or the level left; in short: as §1
# Collagenase 3 [3] = biological target: T1, Collagenase 3 (Homo sapiens, UniProt P45452); assay: Activity of human recombinant MMP13; design: concentration or dose not given beside the values
# In short: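 Recombinant full-length human proMMP-13, activated with 1 mM APMA for 2 h at 37 °C and active-site titrated with N-TIMP-1. Run in 1536-well format in Tris·HCl pH 7.5, 100 mM NaCl, 10 mM CaCl2, 0.05% Brij-35, 0.3% DMSO. Triple-helical FRET substrate fTHP-15 (Mca/Dnp). Stopped with EDTA after 4 h at 25 °C; fluorescence read at ex 325/em 450 nm. Dose-response in triplicate, 10-point 1:3 dilutions from 40 μM; IC50 from four-parameter sigmoidal fit.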
# [4] = biological target: T2, Interstitial collagenase (Homo sapiens) (UniProt P03956); assay: Inhibition recombinant MMP1 at 100 uM; design: scale not given: the % may be the effect or the level left
# T2 sequence (whole entry): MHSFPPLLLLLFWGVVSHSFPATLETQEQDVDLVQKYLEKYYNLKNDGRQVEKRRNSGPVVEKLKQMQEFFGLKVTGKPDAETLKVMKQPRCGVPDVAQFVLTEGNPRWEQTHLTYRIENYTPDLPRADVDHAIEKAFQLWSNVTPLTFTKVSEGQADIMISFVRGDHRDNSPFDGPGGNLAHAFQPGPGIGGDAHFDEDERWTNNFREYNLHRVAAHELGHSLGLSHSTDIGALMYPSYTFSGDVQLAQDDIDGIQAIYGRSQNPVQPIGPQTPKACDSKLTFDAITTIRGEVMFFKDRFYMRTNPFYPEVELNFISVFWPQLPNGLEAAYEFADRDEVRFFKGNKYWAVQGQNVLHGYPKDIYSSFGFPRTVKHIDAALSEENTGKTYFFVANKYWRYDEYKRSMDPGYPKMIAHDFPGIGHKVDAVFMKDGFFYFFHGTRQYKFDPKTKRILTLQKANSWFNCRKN
# In short: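 Enzyme source: proMMP-1 expressed in E. coli and refolded from inclusion bodies. Activated with 1 mM APMA plus 0.1 equiv MMP-3(Δ248-460) for 6 h at 37 °C. The MMP-3 fragment was then removed by size-exclusion chromatography. Active enzyme was quantified by titration with recombinant N-TIMP-1, using Knight fSSP or NFF-3 as substrate.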
# [5] = biological target: Stromelysin-1 (Homo sapiens) (UniProt P08254); assay: Inhibition recombinant MMP3 at 100 uM; design: scale not given: the % may be the effect or the level left
# In short: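 ProMMP-3 was expressed in E. coli and folded from inclusion bodies. It was activated with 5 μg/mL chymotrypsin at 37 °C for 2 h, and chymotrypsin was then inactivated with 2 mM diisopropylfluorophosphate. Active concentration was set by N-TIMP-1 titration, with Knight fSSP or NFF-3 as substrate.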
# [6] = biological target: 72 kDa type IV collagenase (Homo sapiens) (UniProt P08253); assay: Inhibition recombinant MMP2 at 100 uM; design: scale not given: the % may be the effect or the level left
# [7] = biological target: Macrophage metalloelastase (Homo sapiens) (UniProt P39900); assay: Inhibition recombinant MMP12 at 100 uM; design: scale not given: the % may be the effect or the level left
# In short: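 Recombinant MMP-12 was expressed directly in active form, with no zymogen activation step. Active concentration was determined by recombinant N-TIMP-1 titration, with Knight fSSP or NFF-3 as substrate.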
# Collagenase 3 [8] = biological target: T1, Collagenase 3; assay: Inhibition of human recombinant MMP13 expressed in Escherichia coli
# Chain of 72 kDa type IV collagenase (Homo sapiens) (P08253 110-660 limits assumed): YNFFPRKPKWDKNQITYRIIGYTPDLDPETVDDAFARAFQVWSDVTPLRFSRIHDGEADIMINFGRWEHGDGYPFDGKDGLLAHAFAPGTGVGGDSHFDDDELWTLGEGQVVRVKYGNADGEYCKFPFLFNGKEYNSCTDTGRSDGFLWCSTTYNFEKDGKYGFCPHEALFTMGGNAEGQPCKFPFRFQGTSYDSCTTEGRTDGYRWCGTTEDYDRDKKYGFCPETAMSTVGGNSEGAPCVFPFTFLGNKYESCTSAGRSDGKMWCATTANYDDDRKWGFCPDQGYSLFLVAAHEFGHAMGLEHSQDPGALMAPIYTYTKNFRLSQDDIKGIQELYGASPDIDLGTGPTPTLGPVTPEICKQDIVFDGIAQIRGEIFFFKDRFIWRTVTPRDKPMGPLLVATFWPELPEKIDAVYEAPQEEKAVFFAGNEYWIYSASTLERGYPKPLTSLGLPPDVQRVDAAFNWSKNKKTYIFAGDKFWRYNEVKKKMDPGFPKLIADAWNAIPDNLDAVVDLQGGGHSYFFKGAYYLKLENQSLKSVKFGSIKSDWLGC
# Chain of Neutrophil collagenase (Homo sapiens) (P22894 101-467 limits assumed): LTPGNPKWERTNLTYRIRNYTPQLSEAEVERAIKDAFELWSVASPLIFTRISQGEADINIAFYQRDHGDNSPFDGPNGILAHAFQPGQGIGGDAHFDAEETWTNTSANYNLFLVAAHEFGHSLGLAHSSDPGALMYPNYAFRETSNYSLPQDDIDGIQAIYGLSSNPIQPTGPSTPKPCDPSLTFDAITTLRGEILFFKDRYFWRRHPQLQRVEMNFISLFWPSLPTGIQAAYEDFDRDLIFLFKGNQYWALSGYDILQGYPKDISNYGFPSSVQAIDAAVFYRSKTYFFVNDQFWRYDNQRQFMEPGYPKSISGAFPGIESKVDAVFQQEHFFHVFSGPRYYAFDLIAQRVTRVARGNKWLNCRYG
# Chain of Matrix metalloproteinase-9 (Homo sapiens) (P14780 whole entry): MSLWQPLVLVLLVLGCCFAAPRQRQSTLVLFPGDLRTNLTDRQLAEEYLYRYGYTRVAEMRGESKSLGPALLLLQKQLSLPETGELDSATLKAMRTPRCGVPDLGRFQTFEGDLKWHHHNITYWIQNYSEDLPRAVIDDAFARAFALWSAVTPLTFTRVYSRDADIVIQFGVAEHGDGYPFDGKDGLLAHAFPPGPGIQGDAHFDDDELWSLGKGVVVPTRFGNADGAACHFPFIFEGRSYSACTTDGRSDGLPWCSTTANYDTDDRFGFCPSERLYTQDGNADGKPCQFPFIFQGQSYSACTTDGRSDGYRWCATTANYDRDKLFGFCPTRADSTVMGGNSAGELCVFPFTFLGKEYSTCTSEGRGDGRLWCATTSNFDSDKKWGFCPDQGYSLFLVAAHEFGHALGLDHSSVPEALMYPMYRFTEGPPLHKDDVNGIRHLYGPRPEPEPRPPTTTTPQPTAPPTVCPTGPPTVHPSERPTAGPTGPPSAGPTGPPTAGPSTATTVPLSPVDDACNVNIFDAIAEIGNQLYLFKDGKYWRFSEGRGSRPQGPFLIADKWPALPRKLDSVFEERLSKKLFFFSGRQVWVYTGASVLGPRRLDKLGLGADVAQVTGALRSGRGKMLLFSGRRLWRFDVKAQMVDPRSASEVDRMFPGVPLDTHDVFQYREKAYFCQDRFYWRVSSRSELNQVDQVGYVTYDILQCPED
# Chain of Macrophage metalloelastase (Homo sapiens) (P39900 106-470 limits assumed): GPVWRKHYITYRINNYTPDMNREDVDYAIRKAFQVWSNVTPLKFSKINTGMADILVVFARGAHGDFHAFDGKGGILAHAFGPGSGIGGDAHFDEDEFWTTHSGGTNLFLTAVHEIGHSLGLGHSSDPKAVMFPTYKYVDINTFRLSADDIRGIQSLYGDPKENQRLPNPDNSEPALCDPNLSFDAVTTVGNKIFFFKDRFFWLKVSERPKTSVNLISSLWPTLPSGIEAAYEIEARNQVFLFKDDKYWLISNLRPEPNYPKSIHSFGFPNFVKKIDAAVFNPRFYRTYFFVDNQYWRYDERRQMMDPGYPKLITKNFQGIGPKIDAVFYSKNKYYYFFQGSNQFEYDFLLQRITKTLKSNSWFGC
# Chain of Stromelysin-1 (Homo sapiens) (P08254 100-477 limits assumed): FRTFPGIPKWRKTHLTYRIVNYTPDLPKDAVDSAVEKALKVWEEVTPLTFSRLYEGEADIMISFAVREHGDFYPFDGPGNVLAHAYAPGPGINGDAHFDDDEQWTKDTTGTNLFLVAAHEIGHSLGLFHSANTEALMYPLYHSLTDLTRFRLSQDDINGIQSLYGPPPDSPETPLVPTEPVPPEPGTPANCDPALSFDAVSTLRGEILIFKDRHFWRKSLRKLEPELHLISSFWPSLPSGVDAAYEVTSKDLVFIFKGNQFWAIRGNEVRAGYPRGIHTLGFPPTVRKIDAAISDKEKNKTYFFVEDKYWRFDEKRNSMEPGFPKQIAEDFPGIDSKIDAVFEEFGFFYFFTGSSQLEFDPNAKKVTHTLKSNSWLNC
structure (smiles),measurement,setting,value
COc1cc(OC)cc(-c2nnc(Nc3nc4c(F)cccc4s3)o2)c1,Activity,[1],75%
same,Activity,[2],36%
same,Activity,Collagenase 3 [3],35%
same,Activity,[4],96%
same,Activity,[5],95%
same,Activity,[6],73%
same,Activity,[7],64%
CCN1C(=O)/C(=C2/Sc3ccccc3N2CCCS(=O)(=O)O)SC1=S,Activity,[1],14%
same,Activity,[2],100%
same,Activity,Collagenase 3 [3],4%
same,Activity,[4],88%
same,Activity,[5],90%
same,Activity,[6],80%
same,Activity,[7],94%
COc1cc(-n2nc(C)c3c2OC(N)=C(C#N)C3c2ccccc2)c(Cl)c(Br)c1O (stereo unspecified),IC50,Collagenase 3 [8],> 40 µM
O=C1NC(=O)C(CCc2ccncc2)(c2ccccc2)C(=O)N1,Activity,[1],3%
same,Activity,[2],8%
same,Activity,Collagenase 3 [3],14%
same,Activity,[4],27%
same,Activity,[5],87%
same,Activity,[6],17%
same,Activity,[7],1%
Cc1nn(-c2ccccc2)c2sc(-c3nnc(S)o3)cc12,Activity,[1],100%
same,Activity,[2],32%
same,IC50,Collagenase 3 [8],0.9 µM
same,Activity,Collagenase 3 [3],45%
same,Activity,[4],68%
same,Activity,[5],75%
same,Activity,[6],100%
same,Activity,[7],75%
CCOC(=O)/C(C#N)=C1/C=Nc2ccccc2N1,Activity,[1],99%
same,Activity,[2],80%
same,IC50,Collagenase 3 [8],3.4 µM
same,Activity,Collagenase 3 [3],62%
same,Activity,[4],94%
same,Activity,[5],96%
same,Activity,[6],100%
same,Activity,[7],100%
O=C(O)CCC(NS(=O)(=O)c1ccc(-c2ccccc2)cc1)C(=O)O (stereo unspecified),Activity,[1],14%
same,Activity,[2],2%
same,IC50,Collagenase 3 [8],2.1 µM
same,Activity,Collagenase 3 [3],4%
same,Activity,[4],25%
same,Activity,[5],63%
same,Activity,[6],7%
same,Activity,[7],2%
Oc1nc(SCc2ccc(Cl)cc2)nc2c1CCC2,IC50,Collagenase 3 [8],10.3 µM
COc1ccc(C2C(C(C)=O)=C(C)N=c3s/c(=C\c4cc(C)n(C)c4C)c(=O)n32)c(OC)c1 (stereo unspecified),IC50,Collagenase 3 [8],> 40 µM
COc1ccc(CSc2nc(C)cc(O)n2)cc1,Activity,[1],66%
same,Activity,[2],80%
same,Activity,Collagenase 3 [3],25%
same,Activity,[4],98%
same,Activity,[5],97%
same,Activity,[6],47%
same,Activity,[7],72%
CCOC(=O)C1CCCN(c2nc3ccccc3nc2C(C#N)C(=O)OCC)C1 (stereo unspecified),IC50,Collagenase 3 [8],13.3 µM
COC(=O)c1ccc(CSc2nc(O)c3c(-c4cccs4)csc3n2)o1,Activity,[1],100%
same,Activity,[2],94%
same,Activity,Collagenase 3 [3],42%
same,Activity,[4],93%
same,Activity,[5],92%
same,Activity,[6],100%
same,Activity,[7],92%
CCCCCCOc1ccc(C(CC(=O)O)C(N)=O)cc1 (stereo unspecified),Activity,[1],0%
same,Activity,[2],10%
same,Activity,Collagenase 3 [3],15%
same,Activity,[4],91%
same,Activity,[5],43%
same,Activity,[6],0%
same,Activity,[7],0%
C=CCN1C(=O)/C(=C2/Sc3ccccc3N2CCCS(=O)(=O)O)SC1=S,Activity,[1],100%
same,Activity,[2],100%
same,Activity,Collagenase 3 [3],36%
same,Activity,[4],96%
same,Activity,[5],100%
same,Activity,[6],100%
same,Activity,[7],100%
O=C1NC(=O)C(CCc2ccncc2)(C2CCCCC2)C(=O)N1,Activity,[1],27%
same,Activity,[2],50%
same,Activity,Collagenase 3 [3],35%
same,Activity,[4],47%
same,Activity,[5],96%
same,Activity,[6],49%
same,Activity,[7],21%
O=C(CSCc1nc(O)n[nH]1)NCCOc1cccc(Oc2ccccc2)c1,Activity,[1],27%
same,Activity,[2],34%
same,Activity,Collagenase 3 [3],35%
same,Activity,[4],85%
same,Activity,[5],96%
same,Activity,[6],19%
same,Activity,[7],33%
